Bioassay records as filed in PubChem BioAssay.
STAT1 blocker = inhibitors of IFN-gamma induced STAT1 signaling. actives 0.35% (n = 200,000). inhibition, % at 5.5 µM. AID 920. NIH 3T3 STAT1-luciferase reporter, luminescence;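 active = inhibition above a set limit, the mean inhibition across all tested compounds plus 3 SD, cut at about 34% in these data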
STAT3 inh-1 = STAT3 signaling inhibition; inhibition, % at 5.5 µM; actives 0.89% (n = 190,000); U3A cells, IL-6 STAT3-luciferase reporter, luminescence; host cell line lacks STAT1;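 active = inhibition above the mean inhibition across all screened compounds plus 3 SD, cut at about 44% in these data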
HSP90 refold inh = HSP90 refolding inhibition in rabbit reticulocyte lysate. luciferase refolding luminescence, 3 h. inhibition, % at 5.6 µM. actives 0.91% (n = 290,000). AID 1789;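 active = inhibition above the screen-wide mean plus 3 SD, computed separately per campaign, cut at about 16% in these data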;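 note: inhibitors lower the luminescence because luciferase stays unfolded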
STAT3 act = STAT3 signaling activation. U3A cells, IL-6 STAT3-luciferase reporter, luminescence; 100% = signal with IL-6 EC80 alone. activation (% of control), % at 5.6 µM. actives 0.91% (n = 190,000). AID 871;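 active = activation above the screen-wide mean of compound activation plus 3 SD, cut at about 130% in these data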
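Material: STAT3-luciferase reporter U3A cells; Probe or stimulus: IL-6 (33 ng/mL); Incubation: compound pre-incubation 1 h before IL-6, then 6 h stimulation at 37 °C; Technique: luminescence from STAT3-driven luciferase reporter; Evaluation: % activation versus median of IL-6-stimulated wells; Controls: IL-6-only high control.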
STAT3 inh-2 = STAT3 inhibition, confirmation assay. U3A cells, IL-6 STAT3 luciferase reporter, luminescence; cell line lacks STAT1. actives 45% (n = 1,200). shares compounds with STAT3 inh-1. inhibition, % at 5.7 µM. AID 1265;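 active = inhibition above the hit cutoff computed for the primary STAT3 screen, cut at about 44% in these data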
NFkB inh 2 = NF-kappaB inhibition in STAT3 inhibitor counter-screen. actives 36% (n = 1,200). AID 1308. shares compounds with STAT3 inh-1. inhibition, % at 5.7 µM. HEK293T NF-kB luciferase reporter, TNF-alpha induced;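 active = inhibition above the mean of solvent-only control wells plus 3 SD, cutoff set per campaign, cut at about 13% in these data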
STAT1 inh 2 = counter-screen for STAT3 inhibitors: STAT1 inhibition; shares compounds with STAT3 inh-1; NIH 3T3 STAT1-luciferase reporter, IFN-gamma induced, luminescence; inhibition, % at 5.7 µM; actives 27% (n = 1,200); AID 1317;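 active = inhibition above the mean plus 3 SD of solvent-only control wells, limit set per screening run, cut at about 16% in these data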
Hits are given with their value; . = inactive; / = no result given. Hits are enriched below; roughly 2% of the tested compounds scored in any of these assays.

SMILES	STAT1 blocker	STAT3 inh-1	HSP90 refold inh	STAT3 act	STAT3 inh-2	NFkB inh 2	STAT1 inh 2
N#Cc1sc2nc(-c3ccccc3)cc(-c3ccco3)c2c1N	.	.	.	.	/	/	/
O=c1c2ccccc2nc(N/N=C/c2c(O)ccc3ccccc23)n1O	.	46.5	.	.	.	21.4	.
CCOc1ccc(/C=N/Nc2nc(C)cs2)c(O)c1	/	/	.	/	/	/	/
COCCN1C(=O)c2ccccc2C(C(=O)NCCCN2CCCC2)C1c1c[nH]c2ccccc12 (configuration not stated)	.	.	.	.	/	/	/
CCC1(C)Cc2c(sc3nc(SC)[nH]c(=S)c23)CO1 (configuration not stated)	/	/	.	/	/	/	/
O=C(CC(Nc1ccccc1Cl)C(=O)O)c1ccccc1 (configuration not stated)	.	62	.	.	.	.	.
COc1cccc(-c2nnc(-c3ccc(C)o3)o2)c1	.	55	.	.	.	.	.
CC(C)Oc1ccc(C(=O)NC2=NCCS2)cc1	.	61.7	.	.	.	.	.
O=C(Nc1cccc(S(=O)(=O)Nc2ccc(Cl)cc2)c1)c1ccc(Cl)nc1	.	79	.	.	81	27	23
O=C(Nc1ccc(S(=O)(=O)Nc2ccccc2)cc1)c1ccc(CN2CCOCC2)cc1	.	84	.	.	78	28	.
N#Cc1c(/N=C/c2cccs2)sc2c1CCCCC2	.	67.0	.	.	.	.	.
O=C(Nc1cnc2ccccc2c1)c1ccncc1	.	.	.	.	/	/	/
CN(C)c1ccc(/C=C2\CCC/C(=C\c3ccccc3)C2=O)cc1	.	.	.	.	/	/	/
CC(C)(C)c1ccc(C(=O)N2CCCCCC2=O)cc1	.	44.9	.	.	63.8	34.6	30.1
CCNC(=S)NNC(=O)c1cc(-c2ccc(OC)cc2)nc2ccccc12	.	74	.	.	.	28	.
Cc1cc(OCC(=O)Nc2nccs2)c2c(C)cc(=O)oc2c1	/	/	.	/	/	/	/
COc1ccccc1N(C)S(=O)(=O)c1ccc(C(=O)Nc2nc(C)cs2)cc1	.	.	.	.	/	/	/
CCCOc1ccc(C(=O)Nc2ccc(Cl)cn2)cc1	.	56	.	.	.	.	.
Cc1nn(CC(=O)N2CCCCCC2)c(=O)c2cc3occc3n12	/	/	.	/	/	/	/
COc1cccc(CN(C)C(=O)CNC(=O)c2ccc3c(c2)OCO3)c1OC	/	/	.	/	/	/	/
C#CC(=O)N(c1ccc(OC)c(OC)c1)C(C(=O)NC1CCCC1)c1cccs1 (configuration not stated)	36	108	.	.	89	19	32
C1=C(CCNc2ncnc3c2[nH]c2ccccc23)CCCC1	.	83	.	.	78	41	32
COc1ccc(S(=O)(=O)Nc2ccccn2)cc1C(=O)Nc1ccccc1	/	/	.	/	/	/	/
COc1cc(NC(=O)Cc2nn(C)c(=O)c3ccccc23)cc(OC)c1	.	48	.	.	.	.	17
O=C(Cc1nnc(NC(=O)Nc2ccc(F)cc2)s1)NCc1ccccc1	/	/	.	/	/	/	/
SMILES	STAT1 blocker	STAT3 inh-1	HSP90 refold inh	STAT3 act	STAT3 inh-2	NFkB inh 2	STAT1 inh 2
Cc1cccc(N=Nc2ccc(O)c3ncccc23)c1	.	.	.	.	/	/	/
O=C(OCc1c(F)cccc1Cl)c1cccnc1Cl	/	/	.	/	/	/	/
Cc1cccc(-n2c(N)cc(=O)nc2SCC(=O)Nc2nnc(CC(C)C)s2)c1	.	.	.	.	/	/	/
CCOC(=O)c1c(C)nc2sc3c(=O)n(-c4ccc(C(C)=O)cc4)cnc3c2c1-c1ccc(OC)cc1	.	.	.	.	/	/	/
COc1ccc(-n2c(-c3ccc(Cl)cc3)c[n+]3c2CCc2ccccc2-3)cc1	.	63.0	.	.	50.0	.	20.1
CCOC(=O)C1CCN(C(c2cccnc2)c2c(NC(=O)c3ccco3)sc(C)c2C)CC1 (configuration not stated)	.	50.0	.	.	63.5	14.3	.
CS(=O)(=O)N(CC(=O)N1CCOCC1)c1cccc(F)c1	/	/	.	/	/	/	/
Cc1ccc(S(=O)(=O)Nc2ccccc2C(=O)Nc2nc(-c3ccc(F)cc3)cs2)cc1	.	45	.	.	.	18	26
CCNc1nc(SCCOc2ccc(Br)cc2)nc(N(C)C)n1	.	.	.	.	/	/	/
O=C(Oc1cccc(Nc2ncnc3ccccc23)c1)c1ccccc1Cl	.	54	.	.	48	.	.
Fc1ccc(NC(=S)Nc2ccc(Cl)cc2Cl)cc1	.	44	.	.	.	.	.
